From ChEMBL document CHEMBL4325879, “Optimization of substituted cinnamic acyl sulfonamide derivatives as tubulin polymerization inhibitors with anticancer activity” (Bioorg Med Chem Lett, 2018)
≈ marks a conversion by molar mass, not a printed value.

Legend:
[1] = molecular target: Tubulin (Bos taurus, UniProt Q6B856+Q862L2+Q862F3); assay: Inhibition of bovine brain tubulin polymerization after 20 mins in presence of GTP by spectrophotometric analysis
[2] = system: MCF7; assay: Antiproliferative activity against human MCF7 cells after 48 hrs by MTT assay; assay type: functional, cell-based; conditions: MCF7, 48 h
Summary of the method: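 MCF-7 human breast cancer cells exposed to compounds for 48 h. Cytotoxicity read by MTT assay. IC50 taken as the concentration giving 50% inhibition of cell growth.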

| IC50 [1] [µM] | pIC50 [1] | IC50 [2] [µg/mL] | Compound |
| --- | --- | --- | --- |
| 94.72 | 4.024 | 47.3 (≈ 129 µM) | O=C(/C=C/c1ccc2c(c1)OCO2)NS(=O)(=O)c1ccc(Cl)cc1 |
| > 100 | – | > 100 | O=C(/C=C/c1ccc2c(c1)OCCCO2)NS(=O)(=O)c1ccc(Br)cc1 |
| > 100 | – | > 100 | Cc1ccc(S(=O)(=O)NC(=O)/C=C/c2ccc3c(c2)OCCCO3)cc1 |
| > 100 | – | > 100 | O=C(/C=C/c1ccc2c(c1)OCCO2)NS(=O)(=O)c1ccc(Br)cc1 |
| > 100 | – | > 100 | O=C(/C=C/c1ccc2c(c1)OCCCO2)NS(=O)(=O)c1ccc(Cl)cc1 |
| 87.92 | 4.056 | 51.3 (≈ 135 µM) | O=C(/C=C/c1ccc2c(c1)OCCO2)NS(=O)(=O)c1ccc(Cl)cc1 |
| 93.33 | 4.03 | > 100 | Cc1ccc(S(=O)(=O)NC(=O)/C=C/c2ccc3c(c2)OCCO3)cc1 |
| 27.46 | 4.562 | 52.1 (≈ 143 µM) | O=C(/C=C/c1ccc2c(c1)OCCO2)NS(=O)(=O)c1ccc(F)cc1 |
| > 100 | – | > 100 | O=C(/C=C/c1ccc2c(c1)OCCCO2)NS(=O)(=O)c1ccc(F)cc1 |

Further lines, the molecule ahead of its results:

| Compound | IC50 [1] [µM] | pIC50 [1] | IC50 [2] [µg/mL] |
| --- | --- | --- | --- |
| O=C(/C=C/c1ccc2c(c1)OCO2)NS(=O)(=O)c1ccccc1 | 0.88 | 6.056 | 0.17 (≈ 0.513 µM) |
| O=C(/C=C/c1ccc2c(c1)OCO2)NS(=O)(=O)c1ccc(Br)cc1 | 51.59 | 4.288 | 89 (≈ 217 µM) |
| O=C(/C=C/c1ccc2c(c1)OCCCO2)NS(=O)(=O)c1ccccc1 | 49.01 | 4.31 | 53.9 (≈ 150 µM) |
| COc1cc2c(c(OC)c1OC)-c1ccc(OC)c(=O)cc1[C@@H](NC(C)=O)CC2 [COLCHICINE] | – | – | 0.33 (≈ 0.826 µM) |
| O=C(/C=C/c1ccc2c(c1)OCO2)NS(=O)(=O)c1ccc(F)cc1 | 76.9 | 4.114 | 74 (≈ 212 µM) |
| Cc1ccc(S(=O)(=O)NC(=O)/C=C/c2ccc3c(c2)OCO3)cc1 | 40.85 | 4.389 | 48.9 (≈ 142 µM) |
| O=C(/C=C/c1ccc2c(c1)OCCO2)NS(=O)(=O)c1ccccc1 | 5.47 | 5.262 | 2.16 (≈ 6.25 µM) |
